Experimental data: ChEMBL document CHEMBL1143315, “Investigation of ketone warheads as alternatives to the nitrile for preparation of potent and selective cathepsin K inhibitors” (Bioorg Med Chem Lett, 2009)

Experiments:
Homo sapiens [1] = species: Homo sapiens; assay: Selectivity ratio of IC50 for human cathepsin S to IC50 for humanized rabbit cathepsin K
Homo sapiens [2] = species: Homo sapiens; assay: Selectivity ratio of IC50 for human cathepsin L to IC50 for humanized rabbit cathepsin K
Homo sapiens [3] = species: Homo sapiens; assay: Selectivity ratio of IC50 for human cathepsin B to IC50 for humanized rabbit cathepsin K
Cathepsin K = Cathepsin K (Homo sapiens, UniProt P43235); assay: Inhibition of humanized rabbit cathepsin K
[4] = Clearance in rat at 2 to 5 mg/kg, iv; assay type: ADME, organism-based; design: dose 2-5 mg/kg, route intravenous; settings: in vivo
In short: (§1)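 Rats were given a single IV dose of 2–5 mg/kg in 60% PEG 200. Half-life (t1/2) and clearance (Cl, mL/min/kg) were taken from the plasma profile. Where two distinct phases were seen, separate t1/2a and terminal t1/2b values were calculated.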

[5] = Half life in rat at 2 to 5 mg/kg, iv; assay type: ADME, organism-based; design: dose 2-5 mg/kg, route intravenous; settings: in vivo; in short: as §1
[6] = Terminal half life in rat at 2 to 5 mg/kg, iv; assay type: ADME, organism-based; design: dose 2-5 mg/kg, route intravenous; settings: in vivo, read-out: beta t1/2 (converted); in short: as §1
[7] = Primary phase half life in rat at 2 to 5 mg/kg, iv; assay type: ADME, organism-based; design: dose 2-5 mg/kg, route intravenous; settings: in vivo, read-out: alphat1/2 (converted); in short: as §1
Rattus norvegicus = species: Rattus norvegicus; assay: Metabolic stability in rat hepatocytes assessed as compound remaining after 2 hrs

Row | SMILES | Ratio IC50 (Homo sapiens [1]) | Ratio IC50 (Homo sapiens [2]) | Ratio IC50 (Homo sapiens [3]) | IC50 (Cathepsin K) | clearance [4] | half-life [5] | half-life [6] | half-life [7] | remaining at 2 h (Rattus norvegicus)
1 | CC(C)(F)C[C@H](N[C@@H](c1ccc(-c2ccc(S(C)(=O)=O)cc2)cc1)C(F)(F)F)C(=O)NC1CCCN(S(=O)(=O)c2ccccn2)CC1=O (stereo in doubt; 11) [listing 1 of 2 here] | 35 | 681 | > 1000 |  |  |  |  |  | 
2 | CC(C)(F)C[C@H](N[C@@H](c1ccc(-c2ccc(S(C)(=O)=O)cc2)cc1)C(F)(F)F)C(=O)NC1CN(C(=O)c2ccccc2)CC1=O (stereo not given in full) | 14 | 197 | 188 | 2.9 nM |  |  |  |  | 
3 | CC(C)(F)C[C@H](N[C@@H](c1ccc(-c2ccc(S(C)(=O)=O)cc2)cc1)C(F)(F)F)C(=O)NC1CN(C(=O)NCc2ccccc2)CC1=O (stereo not given in full) | 36 | 667 | 53 | 15 nM |  |  |  |  | 
4 | CC(C)(F)C[C@H](N[C@@H](c1ccc(-c2ccc(S(C)(=O)=O)cc2)cc1)C(F)(F)F)C(=O)NC1CCCN(S(C)(=O)=O)CC1=O (stereo not given in full) | 114 | 617 | > 1000 | 16 nM |  |  |  |  | 
5 | CC(C)(F)C[C@H](N[C@@H](c1ccc(-c2ccc(S(C)(=O)=O)cc2)cc1)C(F)(F)F)C(=O)NC1CCCN(S(=O)(=O)c2ccccn2)CC1=O (stereo in doubt; 10) [listing 1 of 2 here] |  |  |  | 10 nM |  |  |  |  | 
6 | CC(=O)N1CC(=O)C(NC(=O)[C@H](CC(C)(C)F)N[C@@H](c2ccc(-c3ccc(S(C)(=O)=O)cc3)cc2)C(F)(F)F)C1 (stereo not given in full) | 604 | > 1000 | > 1000 | 4.2 nM | 67 mL/min/kg | 1.2 h |  |  | 
7 | CCOC(=O)N1CCCC(NC(=O)[C@H](CC(C)(C)F)N[C@@H](c2ccc(-c3ccc(S(C)(=O)=O)cc3)cc2)C(F)(F)F)C(=O)C1 (stereo not given in full) | 46 | > 185 | > 185 | 54 nM |  |  |  |  | 
8 | CC(C)(F)C[C@H](N[C@@H](c1ccc(-c2ccc(S(C)(=O)=O)cc2)cc1)C(F)(F)F)C(=O)NC1CN(S(=O)(=O)c2ccccn2)CC1=O (stereo not given in full) |  |  |  | 85 nM | 43 mL/min/kg | 1.3 h |  |  | 
9 | CC(C)(F)C[C@H](N[C@@H](c1ccc(-c2ccc(S(C)(=O)=O)cc2)cc1)C(F)(F)F)C(=O)NC1CCCNCC1=O (stereo not given in full) | 179 | 236 | 303 | 33 nM |  |  |  |  | 
10 | CC(C)(F)C[C@H](N[C@@H](c1ccc(-c2ccc(S(C)(=O)=O)cc2)cc1)C(F)(F)F)C(=O)NC1CN(C(=O)OC(C)(C)C)CC1=O (stereo not given in full) | 29 | 403 | 27 | 3.9 nM |  |  |  |  | 
11 | CC(C)(F)C[C@H](N[C@@H](c1ccc(-c2ccc(S(C)(=O)=O)cc2)cc1)C(F)(F)F)C(=O)NC1CN(C(=O)NS(=O)(=O)c2ccccc2)CC1=O (stereo not given in full) | > 6 | > 147 | 9 | 68 nM |  |  |  |  | 
12 | CC(C)(F)C[C@H](N[C@@H](c1ccc(-c2ccc(S(C)(=O)=O)cc2)cc1)C(F)(F)F)C(=O)NC1CN(S(C)(=O)=O)CC1=O (stereo not given in full) | 313 | 158 | 370 | 27 nM |  |  |  |  | 
13 | CC(C)(F)C[C@H](N[C@@H](c1ccc(-c2ccc(S(C)(=O)=O)cc2)cc1)C(F)(F)F)C(=O)NC1CCCN(S(=O)(=O)c2ccccn2)CC1=O (stereo in doubt; 9) [listing 1 of 2 here] |  |  |  | 2 nM | 46 mL/min/kg |  | 11 h | 0.6 h | 56%
14 | CC(C)(F)C[C@H](N[C@@H](c1ccc(-c2ccc(S(C)(=O)=O)cc2)cc1)C(F)(F)F)C(=O)NC1CCN(c2ccccc2S(C)(=O)=O)CC1=O (stereo not given in full) | 3.9 | 91 | 1 | 6.9 nM |  |  |  |  | 
15 | CCOC(=O)N1CCC(NC(=O)[C@H](CC(C)(C)F)N[C@@H](c2ccc(-c3ccc(S(C)(=O)=O)cc3)cc2)C(F)(F)F)C(=O)C1 (stereo not given in full) | 10 | > 1000 | 364 | 9 nM |  |  |  |  | 
16 | CC(C)(F)C[C@H](N[C@@H](c1ccc(-c2ccc(S(C)(=O)=O)cc2)cc1)C(F)(F)F)C(=O)NC1CCCN(S(=O)(=O)c2ccccn2)CC1=O (stereo in doubt; 10) [listing 2 of 2 here] | 54 | > 1000 | > 1000 |  |  |  |  |  | 
17 | CC(C)(F)C[C@H](N[C@@H](c1ccc(-c2ccc(S(C)(=O)=O)cc2)cc1)C(F)(F)F)C(=O)NC1CN(C(=O)Nc2ccccc2)CC1=O (stereo not given in full) | 104 | 40 | 355 | 7.3 nM |  |  |  |  | 
18 | CC(C)(F)C[C@H](N[C@@H](c1ccc(-c2ccc(S(C)(=O)=O)cc2)cc1)C(F)(F)F)C(=O)NC1CCCN(S(=O)(=O)c2ccccn2)CC1=O (stereo in doubt; 11) [listing 2 of 2 here] |  |  |  | 1.8 nM |  |  |  |  | 
19 | CC(C)(F)C[C@H](N[C@@H](c1ccc(-c2ccc(S(C)(=O)=O)cc2)cc1)C(F)(F)F)C(=O)NC1(C#N)CC1 [ODANACATIB] |  |  |  | 0.2 nM | 2 mL/min/kg | 6 h |  |  | 
20 | CC(C)(F)C[C@H](N[C@@H](c1ccc(-c2ccc(S(C)(=O)=O)cc2)cc1)C(F)(F)F)C(=O)NC1CN(C(N)=O)CC1=O (stereo not given in full) | 104 | 40 | 355 | 7.3 nM |  |  |  |  | 
21 | CC(C)(F)C[C@H](N[C@@H](c1ccc(-c2ccc(S(C)(=O)=O)cc2)cc1)C(F)(F)F)C(=O)NC1CCN(S(=O)(=O)c2ccccn2)CC1=O (stereo not given in full) | 22 | 621 | 232 | 5.7 nM | 24 mL/min/kg | 0.6 h |  |  | 
22 | CC(C)(F)C[C@H](N[C@@H](c1ccc(-c2ccc(S(C)(=O)=O)cc2)cc1)C(F)(F)F)C(=O)NC1CCCN(S(=O)(=O)Cc2ccccc2)CC1=O (stereo not given in full) | 8 | > 63 | 50 | 159 nM |  |  |  |  | 
23 | COC(=O)N1CC(=O)C(NC(=O)[C@H](CC(C)(C)F)N[C@@H](c2ccc(-c3ccc(S(C)(=O)=O)cc3)cc2)C(F)(F)F)C1 (stereo not given in full) |  |  |  | 4.3 nM | 40 mL/min/kg | 2.8 h |  |  | 
24 | CC(C)(F)C[C@H](N[C@@H](c1ccc(-c2ccc(S(C)(=O)=O)cc2)cc1)C(F)(F)F)C(=O)NC1CCCN(S(=O)(=O)c2ccccn2)CC1=O (stereo in doubt; 9) [listing 2 of 2 here] | 45 | 939 | > 1000 |  |  |  |  |  | 
25 | CC(C)(F)C[C@H](N[C@@H](c1ccc(-c2ccc(S(C)(=O)=O)cc2)cc1)C(F)(F)F)C(=O)NC1CCN(c2ccccc2)CC1=O (stereo not given in full) | 8 | 101 | 2 | 8.3 nM |  |  |  |  | 
26 | CC(C)(F)C[C@H](N[C@@H](c1ccc(-c2ccc(S(C)(=O)=O)cc2)cc1)C(F)(F)F)C(=O)NC1CNCC1=O (stereo not given in full) | 159 | 16 | 485 | 9.8 nM |  |  |  |  | 
27 | CCOC(=O)N1CC(=O)C(NC(=O)[C@H](CC(C)(C)F)N[C@@H](c2ccc(-c3ccc(S(C)(=O)=O)cc3)cc2)C(F)(F)F)C1 (stereo not given in full) |  |  |  | 1.6 nM | 53 mL/min/kg | 2.1 h |  |  | 
28 | CC(C)(F)C[C@H](N[C@@H](c1ccc(-c2ccc(S(C)(=O)=O)cc2)cc1)C(F)(F)F)C(=O)NC1CCCN(S(=O)(=O)c2cccc[n+]2[O-])CC1=O (stereo not given in full) | 33 | 984 | > 1000 | 2.6 nM |  |  |  |  | 
29 | COC(=O)NCC(=O)CNC(=O)[C@H](CC(C)(C)F)N[C@@H](c1ccc(-c2ccc(S(C)(=O)=O)cc2)cc1)C(F)(F)F | 38 | 152 | 148 | 45 nM | 17 mL/min/kg | 1.1 h |  |  | 
